Experimental data published in ChEMBL document CHEMBL3785075, “Novel Water-Soluble Amphotericin B-PEG Conjugates with Low Toxicity and Potent in Vivo Efficacy” (J Med Chem, 2016).
Values after ≈ are worked out from the molar mass of the structure shown. Active and inactive are the calls of the source. No cut-off for these calls is given here.

Tests used:
[1] = Solubility of compound in saline by HPLC analysis; type: physicochemical
[2] = Chemical stability of compound in phosphate buffer saline assessed as hydrolysis after 24 hrs by HPLC analysis; type: physicochemical; conditions: read-out: Drug degradation
Outline: (§1)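 Conjugate incubated in phosphate-buffered saline; samples taken at 4 h and after prolonged incubation to 24 h; percent hydrolysis determined by HPLC.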

[3] = Chemical stability of compound in phosphate buffer saline assessed as hydrolysis after 4 hrs by HPLC analysis; type: physicochemical; outline: as §1
[4] = tested on: Serum; assay: Metabolic stability in mouse serum assessed as hydrolysis after 24 hrs by HPLC analysis; type: ADME
[5] = tested on: Candida albicans; assay: Antifungal activity against Candida albicans after 48 hrs by CLSI-M27-A3 method; type: functional
[6] = tested on: Pichia kudriavzevii; assay: Antifungal activity against Candida krusei after 48 hrs by CLSI-M27-A3 method; type: functional
[7] = tested on: Aspergillus fumigatus; assay: Antifungal activity against Aspergillus fumigatus after 48 hrs by CLSI-M27-A3 method; type: functional
[8] = tested on: Aspergillus niger; assay: Antifungal activity against Aspergillus niger after 48 hrs by CLSI-M27-A3 method; type: functional
[9] = tested on: Aspergillus flavus; assay: Antifungal activity against Aspergillus flavus after 48 hrs by CLSI-M27-A3 method; type: functional
[10] = tested on: Aspergillus terreus; assay: Antifungal activity against Aspergillus terreus after 48 hrs by CLSI-M27-A3 method; type: functional
[11] = tested on: Rhizopus arrhizus; assay: Antifungal activity against Rhizopus oryzae after 48 hrs by CLSI-M27-A3 method; type: functional
[12] = tested on: Candida albicans; assay: Antifungal activity against Candida albicans CBS 562 assessed as viable cells at 2 times MIC after 2 hrs by time kill analysis relative to control; type: functional
[13] = Toxicity against human RBC assessed as hemolytic activity at 6 ug/ml after 1 to 21 hrs; type: cell-based; conditions: erythrocyte
[14] = Toxicity in iv dosed ICR mouse; type: organism-based; conditions: in vivo
[15] = tested on: MEF; assay: Cytotoxicity against mouse MEF cells assessed as cell viability at 1000 ug/ml after 24 hrs by MTT assay; type: cell-based
[16] = Elimination half life in ICR mouse at 7.5 mg/kg, iv by HPLC analysis; type: ADME, organism-based; conditions: in vivo, read-out: beta t1/2 (converted)
[17] = tested on: Mus musculus; assay: Metabolic stability in ICR mouse assessed as hydrolysis at 7.5 mg/kg, iv after 24 hrs by HPLC analysis; type: ADME, organism-based; conditions: in vivo
[18] = tested on: Mus musculus; assay: Metabolic stability in ICR mouse at 7.5 mg/kg, iv after 48 hrs by HPLC analysis; type: ADME, organism-based; conditions: in vivo
[19] = Elimination rate constant in ICR mouse at 7.5 mg/kg, iv by HPLC analysis; type: ADME, organism-based; conditions: in vivo
[20] = Volume of distribution in ICR mouse at 7.5 mg/kg, iv after 24 hrs by HPLC analysis; type: ADME, organism-based; conditions: in vivo
[21] = Clearance in ICR mouse at 7.5 mg/kg, iv after 24 hrs by HPLC analysis; type: ADME, organism-based; conditions: in vivo
[22] = AUC(0 to 24 hrs) in ICR mouse at 7.5 mg/kg, iv after 24 hrs by HPLC analysis; type: ADME, organism-based; set-up: time < 24 hr, dose 7.5 mg/kg, route intravenous; conditions: in vivo
[23] = Mean residence time(0 to 24 hrs) in ICR mouse at 1 mg/kg, iv after 24 hrs by HPLC analysis; type: ADME, organism-based; conditions: in vivo
[24] = Fraction unbound in ICR mouse plasma by HPLC analysis; type: ADME, cell-free
[25] = tested on: Candida albicans; assay: Antifungal activity against Candida albicans CBS 562 infected in ICR mouse assessed as increase in survival rate of animal at 1 mg/kg after 24 days; type: functional, organism-based
[26] = tested on: Candida albicans; assay: Antifungal activity against Candida albicans CBS 562 infected in ICR mouse assessed as increase in survival rate of animal at 1.75 mg/kg after 24 days; type: functional, organism-based
[27] = tested on: Candida albicans; assay: Antifungal activity against Candida albicans CBS 562 infected in ICR mouse assessed as increase in survival rate of animal at 3.5 mg/kg after 24 days; type: functional, organism-based
[28] = tested on: Candida albicans; assay: Antifungal activity against Candida albicans CBS 562 infected in ICR mouse assessed as increase in survival rate of animal at 7 mg/kg after 24 days; type: functional, organism-based
[29] = tested on: Candida albicans; assay: Antifungal activity against Candida albicans CBS 562 infected in ICR mouse assessed as fungal burden in mouse kidney at 1 mg/kg after 24 hrs; type: functional, organism-based
[30] = tested on: Candida albicans; assay: Antifungal activity against Candida albicans CBS 562 infected in ICR mouse assessed as fungal burden in mouse kidney at 1.75 mg/kg after 24 hrs; type: functional, organism-based
[31] = tested on: Candida albicans; assay: Antifungal activity against Candida albicans CBS 562 infected in ICR mouse assessed as fungal burden in mouse kidney at 3.5 mg/kg after 24 hrs; type: functional, organism-based
[32] = tested on: Candida albicans; assay: Antifungal activity against Candida albicans CBS 562 infected in ICR mouse assessed as fungal burden in mouse kidney at 7 mg/kg after 24 hrs; type: functional, organism-based
[33] = tested on: Candida albicans; assay: Antifungal activity against Candida albicans CBS 562 infected in ICR mouse assessed as fungal burden in mouse spleen at 1 mg/kg after 24 hrs; type: functional, organism-based
[34] = tested on: Candida albicans; assay: Antifungal activity against Candida albicans CBS 562 infected in ICR mouse assessed as fungal burden in mouse spleen at 1.75 mg/kg after 24 hrs; type: functional, organism-based
[35] = tested on: Candida albicans; assay: Antifungal activity against Candida albicans CBS 562 infected in ICR mouse assessed as fungal burden in mouse spleen at 3.5 mg/kg after 24 hrs; type: functional, organism-based
[36] = tested on: Candida albicans; assay: Antifungal activity against Candida albicans CBS 562 infected in ICR mouse assessed as fungal burden in mouse spleen at 7 mg/kg after 24 hrs; type: functional, organism-based
[37] = tested on: MEF; assay: Cytotoxicity against mouse MEF cells assessed as cell viability after 24 hrs by MTT assay; type: cell-based

COC(=O)[C@H]1[C@@H]2C[C@@H](O[C@@H]3O[C@H](C)[C@@H](O)[C@H](NC(=O)CCOCCOCCOCCOCCOCCOCCOCCOCCN)[C@@H]3O)/C=C/C=C/C=C/C=C/C=C/C=C/C=C/[C@H](C)[C@@H](O)[C@@H](C)[C@H](C)OC(=O)C[C@H](O)C[C@H](O)CC[C@@H](O)[C@H](O)C[C@H](O)C[C@](O)(C[C@@H]1O)O2
solubility [1]: 700 µg/mL (≈ 514 µM) | degraded at 24 h [2]: 0.8% | Stability [3]: Stable | Stability [4]: Stable | MFC [5]: 2 µg/mL (≈ 1.47 µM) | MIC [5]: 1 µg/mL (≈ 0.734 µM) | MFC [6]: 4 µg/mL (≈ 2.94 µM) | MIC [6]: 2 µg/mL (≈ 1.47 µM) | MFC [7]: 2 µg/mL (≈ 1.47 µM) | MIC [7]: 1 µg/mL (≈ 0.734 µM) | MFC [8]: 2 µg/mL (≈ 1.47 µM) | MIC [8]: 2 µg/mL (≈ 1.47 µM) | MFC [9]: 2 µg/mL (≈ 1.47 µM) | MIC [9]: 2 µg/mL (≈ 1.47 µM) | MFC [10]: 16 µg/mL (≈ 11.8 µM) | MIC [10]: 16 µg/mL (≈ 11.8 µM) | MFC [11]: 4000 µg/mL (≈ 2940 µM) | MIC [11]: 4 µg/mL (≈ 2.94 µM) | Activity [12]: 100% | Activity [13]: Non-toxic | MTD [14]: 42 mg/kg | Activity [15]: Non-toxic | half-life [16]: 3.15 h | Stability [17]: Stable | Stability [18]: Unstable | k el [19]: 6.11e-05 s⁻¹ | Vd [20]: 0.002 L | clearance [21]: 0.00847 mL/min | AUC(0-t) at 24 h [22]: 421 µg·h/mL | MRT last [23]: 5.43 h | fraction unbound [24]: 0.9 | Activity [25]: Active | Activity [26]: Active | Activity [27]: Active | Activity [28]: Active | Activity [29]: Active | Activity [30]: Active | Activity [31]: Active | Activity [32]: Active | Activity [33]: Active | Activity [34]: Active | Activity [35]: Active | Activity [36]: Active

C[C@@H]1[C@H](O)[C@@H](C)/C=C/C=C/C=C/C=C/C=C/C=C/C=C/[C@H](O[C@@H]2O[C@H](C)[C@@H](O)[C@H](NC(=O)CCOCCOCCOCCOCCOCCOCCOCCOCCN)[C@@H]2O)C[C@@H]2O[C@](O)(C[C@@H](O)C[C@@H](O)[C@H](O)CC[C@@H](O)C[C@@H](O)CC(=O)O[C@H]1C)C[C@H](O)[C@H]2C(=O)O
solubility [1]: 5500 µg/mL (≈ 4080 µM) | degraded at 24 h [2]: 0.5% | Stability [3]: Stable | MFC [5]: 4 µg/mL (≈ 2.97 µM) | MIC [5]: 1 µg/mL (≈ 0.742 µM) | MFC [6]: 8 µg/mL (≈ 5.94 µM) | MIC [6]: 4 µg/mL (≈ 2.97 µM) | MFC [7]: 4 µg/mL (≈ 2.97 µM) | MIC [7]: 4 µg/mL (≈ 2.97 µM) | MFC [8]: 1 µg/mL (≈ 0.742 µM) | MIC [8]: 1 µg/mL (≈ 0.742 µM) | MFC [9]: 4 µg/mL (≈ 2.97 µM) | MIC [9]: 4 µg/mL (≈ 2.97 µM) | MFC [10]: 32 µg/mL (≈ 23.7 µM) | MIC [10]: 32 µg/mL (≈ 23.7 µM) | MFC [11]: 8000 µg/mL (≈ 5940 µM) | MIC [11]: 8 µg/mL (≈ 5.94 µM) | Activity [13]: Toxic | IC50 [37]: 280 µg/mL (≈ 208 µM) | MTD [14]: 22 mg/kg
